In ChEMBL document CHEMBL4706565, “Anti-glioma effects of 2-aminothiophene-3-carboxamide derivatives, ANO1 channel blockers” (Eur J Med Chem, 2020):
Calls of active or inactive are those of the source. The calls are words filed in the database; no cut-off is given here.

Assays:
[1] = target: T1, Anoctamin-1 (Homo sapiens) (UniProt Q5XXA6); assay: Inhibition of human ANO1 channel expressed in HEK293 cells at 10 uM incubated for 10 mins by FLIPR assay relative to control; type: cell-based
T1 sequence (whole entry): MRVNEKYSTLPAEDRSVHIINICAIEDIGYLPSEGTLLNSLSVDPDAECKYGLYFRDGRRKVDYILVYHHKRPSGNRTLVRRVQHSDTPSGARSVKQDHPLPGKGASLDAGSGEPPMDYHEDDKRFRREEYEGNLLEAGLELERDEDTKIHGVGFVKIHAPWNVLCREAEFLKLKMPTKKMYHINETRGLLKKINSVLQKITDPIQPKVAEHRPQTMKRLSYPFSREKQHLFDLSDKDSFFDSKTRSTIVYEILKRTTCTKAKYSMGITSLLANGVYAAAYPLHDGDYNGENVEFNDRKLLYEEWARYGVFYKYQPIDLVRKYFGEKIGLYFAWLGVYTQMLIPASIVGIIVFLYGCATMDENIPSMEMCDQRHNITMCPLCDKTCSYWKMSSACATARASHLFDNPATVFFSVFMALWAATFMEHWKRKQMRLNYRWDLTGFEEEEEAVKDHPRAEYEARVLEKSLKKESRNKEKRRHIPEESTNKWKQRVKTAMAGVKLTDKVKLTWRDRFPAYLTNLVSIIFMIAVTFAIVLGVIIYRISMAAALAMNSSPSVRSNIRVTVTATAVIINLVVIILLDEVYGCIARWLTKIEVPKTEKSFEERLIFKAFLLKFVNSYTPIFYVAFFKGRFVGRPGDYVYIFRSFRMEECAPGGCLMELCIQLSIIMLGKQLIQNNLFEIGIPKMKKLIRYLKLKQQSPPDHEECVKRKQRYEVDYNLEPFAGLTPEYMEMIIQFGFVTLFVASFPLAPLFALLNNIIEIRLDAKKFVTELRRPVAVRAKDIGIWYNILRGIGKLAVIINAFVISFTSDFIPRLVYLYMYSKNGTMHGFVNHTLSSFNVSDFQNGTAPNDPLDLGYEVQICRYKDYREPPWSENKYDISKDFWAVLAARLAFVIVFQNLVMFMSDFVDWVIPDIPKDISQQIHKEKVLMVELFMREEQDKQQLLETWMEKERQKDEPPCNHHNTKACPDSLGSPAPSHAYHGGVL
In short: (§1)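 HEK293 cells expressing human ANO1, 50,000 cells/well, plated overnight. Loaded with FLIPR Red membrane-potential dye in HEPES-buffered saline (pH 7.4) for 40-60 min at room temperature. Compound added for 10 min at room temperature, final DMSO 0.5%.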

Anoctamin-1 [2] = target: T2, Anoctamin-1 (Homo sapiens, UniProt Q5XXA6); assay: Inhibition of human ANO1 channel expressed in HEK293 cells incubated for 10 mins by FLIPR assay; type: cell-based; in short: as §1
T2 sequence (Q5XXA6 whole entry): T1 sequence (whole entry)

Anoctamin-1 [3] = target: T3, Anoctamin-1 (Mus musculus, UniProt Q8BHY3); assay: Inhibition of GFP-fused mouse ANO1 channel expressed in HEK293A cells assessed as inhibition of ATP-induced channel current amplitude at membrane potential of +80 mV by patch clamp electrophysiology assay; type: cell-based, HEK293-A
T3 sequence (Q8BHY3 whole entry): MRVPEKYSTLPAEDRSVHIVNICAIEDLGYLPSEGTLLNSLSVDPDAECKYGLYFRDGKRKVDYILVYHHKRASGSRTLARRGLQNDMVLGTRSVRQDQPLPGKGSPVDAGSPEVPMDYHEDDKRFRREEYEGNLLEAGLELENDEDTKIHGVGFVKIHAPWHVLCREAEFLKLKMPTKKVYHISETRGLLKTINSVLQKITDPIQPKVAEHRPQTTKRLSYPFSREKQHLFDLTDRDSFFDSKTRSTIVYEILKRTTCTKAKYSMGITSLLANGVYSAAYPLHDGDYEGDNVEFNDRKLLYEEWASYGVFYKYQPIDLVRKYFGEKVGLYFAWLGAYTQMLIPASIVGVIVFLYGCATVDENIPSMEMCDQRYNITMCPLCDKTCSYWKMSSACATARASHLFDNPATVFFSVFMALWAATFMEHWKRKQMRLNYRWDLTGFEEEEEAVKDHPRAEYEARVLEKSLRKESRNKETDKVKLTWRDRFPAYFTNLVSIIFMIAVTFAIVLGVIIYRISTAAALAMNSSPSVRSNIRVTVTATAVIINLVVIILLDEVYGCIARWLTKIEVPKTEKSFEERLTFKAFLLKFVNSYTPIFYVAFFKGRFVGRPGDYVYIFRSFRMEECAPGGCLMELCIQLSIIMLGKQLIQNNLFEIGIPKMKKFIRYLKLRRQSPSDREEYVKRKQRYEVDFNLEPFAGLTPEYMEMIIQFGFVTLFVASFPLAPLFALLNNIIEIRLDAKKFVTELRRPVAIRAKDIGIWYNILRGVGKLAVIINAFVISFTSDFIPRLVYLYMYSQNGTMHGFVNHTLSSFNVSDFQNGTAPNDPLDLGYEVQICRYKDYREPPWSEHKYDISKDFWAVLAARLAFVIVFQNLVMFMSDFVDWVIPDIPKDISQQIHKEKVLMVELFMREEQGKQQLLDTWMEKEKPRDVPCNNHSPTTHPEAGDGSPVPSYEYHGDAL
In short: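 Whole-cell recording at room temperature in HEK293A cells transfected with GFP-mANO1, GFP-mANO2 or GFP-mTTYH1. 1 s ramps from +80 to -80 mV, holding potential -10 mV. For ANO1/ANO2: pipette CsCl 146 mM with Ca-EGTA-NMDG, pH 7.3; bath NaCl-based, pH 7.3. For TTYH1: Tris-aspartate pipette (pH 7.2) and Tris-HCl bath (pH 7.4), with […] and BaCl2 added to block K+ channels, and hypotonic (220 mOsm/kg) bath. Washout recordings assessed reversibility.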

[4] = Antiproliferative activity against mouse primary astrocytes assessed as reduction in cell viability at 100 uM measured after 72 hrs by Celltiter-Glo luminescent assay; type: cell-based, Astrocyte
In short: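 Primary astrocytes isolated from adult mouse brain by a previously reported method. 5.0×10^3 cells/well, compound as 1:4 serial DMSO dilutions, CellTiter-Glo viability at 72 h.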

U138-MG [5] = assay: Antiproliferative activity against human U138 cells overexpressing ANO1 assessed as reduction in cell viability at 100 uM measured after 72 hrs by Celltiter-glo assay; type: functional
In short: (§2)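 5.0×10^3 cells/well seeded, overnight, then compounds added as 1:4 serial dilutions in DMSO; viability read after 72 h with CellTiter-Glo luminescence. GI50 from fitted dose-response curves; triplicate wells, SD from three independent experiments. DMEM for U251 and U138, MEM for U87MG, both with 10% FBS and pen/strep, 37 °C, 5% CO2.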

U-251 [6] = assay: Antiproliferative activity against human U251 cells overexpressing ANO1 assessed as reduction in cell viability measured after 72 hrs by Celltiter-glo assay; type: functional; in short: as §2
U-87 MG [7] = assay: Antiproliferative activity against human U87MG cells overexpressing ANO1 assessed as reduction in cell viability measured after 72 hrs by Celltiter-glo assay; type: functional, U-87MG ATCC; in short: as §2
U-251 [8] = assay: Antiproliferative activity against human U251 cells overexpressing ANO1 assessed as reduction in cell viability at 100 uM measured after 72 hrs by Celltiter-glo assay; type: functional; in short: as §2
U-87 MG [9] = assay: Antiproliferative activity against human U87MG cells overexpressing ANO1 assessed as reduction in cell viability at 100 uM measured after 72 hrs by Celltiter-glo assay; type: functional, U-87MG ATCC; in short: as §2
U-251 [10] = assay: Inhibition of anchorage-independent colony formation in human U251 cells at 10 uM incubated for 14 days by crystal violet staining based soft agar colony formation assay; type: functional, cell-based; settings: time 14.0 day
In short: (§3)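 Soft agar assay: 2.0×10^3 U251 cells in complete medium with 0.3% agar over a 0.6% bottom agar layer. Treated with compounds at 1-100 μM for 14 days, 37 °C, 5% CO2. Colonies stained with crystal violet for 24 h, whole wells photographed and colonies counted against DMSO control; n = 3.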

U-251 [11] = assay: Inhibition of anchorage-independent colony formation in human U251 cells at 100 uM incubated for 14 days by crystal violet staining based soft agar colony formation assay; type: functional; settings: U-251, 336 h, time 14 day; in short: as §3
U-251 [12] = assay: Inhibition of cell migration in human U251 cells at 10 uM incubated for 18 hrs by wound healing assay; type: functional
In short: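 U251 monolayer, 2.0×10^5 cells/well, plated overnight, then scratched and washed with PBS. Wound area imaged before and after incubation; migration ratio taken from migrated area. One-way ANOVA.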

U-251 [13] = assay: Inhibition of cell invasion in human U251 cells at 10 uM incubated for 48 hrs by Boyden chamber method; type: functional
In short: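 Boyden chamber invasion: U251 cells serum-starved 24 h, then 2.5×10^5 cells seeded in 8-μm ECMatrix-coated transwells. Treated with compound at 1 or 10 μM for 48 h at 37 °C. Invasion ratio from relative fluorescence.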

U138-MG [14] = assay: Antiproliferative activity against human U138 cells overexpressing ANO1 assessed as reduction in cell viability measured after 72 hrs by Celltiter-glo assay; type: functional; in short: as §2
U-251 [15] = assay: Inhibition of colony formation in human U251 cells at 10 uM incubated for 14 days by crystal violet dye based assay; type: functional; settings: U-251, 336 h, time 14 day
In short: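 Colonies stained 24 h with crystal violet in methanol/formaldehyde/PBS, washed, extracted with 10% acetic acid and read at A570 nm. Compared against DMSO control.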

U-251 [16] = assay: Inhibition of anchorage-independent colony formation in human U251 cells at 30 uM incubated for 14 days by crystal violet staining based soft agar colony formation assay; type: functional, cell-based; settings: time 14.0 day; in short: as §3

With NC(=O)c1c(N)sc2c1CCCCC2 the inhibition [1] was < 10%.
In the case of CC(C)(C)C1CCc2c(sc(NC(=S)NC(=O)c3ccccc3)c2C(N)=O)C1 (stereo unspecified), the inhibition [1] is reported as 70.3%, the IC50 (Anoctamin-1 [2]) is reported as 3.09 µM and the IC50 (Anoctamin-1 [3]) is reported as 5.66 µM. For the same molecule, the inhibition at 72 h, 100 µM [4] was < 50%, the inhibition at 100 µM (U138-MG [5]) was < 50% and the GI50 (U-251 [6]) was 70.2 µM. For the same molecule, the GI50 (U-87 MG [7]) was 82.4 µM.
With CC(C)(C)C(=O)Nc1sc2c(c1C(N)=O)CCCCC2 the inhibition [1] was 67.9%, the IC50 (Anoctamin-1 [2]) was 4.79 µM and the IC50 (Anoctamin-1 [3]) was 4.07 µM. For the same molecule, the inhibition at 72 h, 100 µM [4] was < 50%, the inhibition at 100 µM (U-251 [8]) was < 50% and the inhibition at 100 µM (U-87 MG [9]) was < 50%. For the same molecule, the inhibition at 100 µM (U138-MG [5]) was < 50%.
With NC(=O)c1c(NC(=O)c2ccco2)sc2c1CCCCC2 the inhibition [1] was < 10%.
In the case of NC(=O)c1ccsc1N, the inhibition [1] is reported as < 10%.
NC(=O)c1c(N)sc2c1CCC2 gave an inhibition [1] of 15.4%.
For NC(=O)c1c(NC(=S)NC(=O)c2cccc(Cl)c2)sc2c1CCC2, the inhibition [1] was < 10%.
Work on CC(C)(C)C1CCc2c(sc(N)c2C(N)=O)C1 (stereo unspecified) yielded an inhibition [1] of 80.1%, an IC50 (Anoctamin-1 [2]) of 2.95 µM and an IC50 (Anoctamin-1 [3]) of 2.5 µM. For the same molecule, the inhibition at 72 h, 100 µM [4] was < 50%, the inhibition at 100 µM (U-87 MG [9]) was < 50% and the inhibition at 100 µM (U138-MG [5]) was < 50%. For the same molecule, the GI50 (U-251 [6]) was 83.2 µM.
Work on NC(=O)c1c(NC(=S)NC(=O)c2ccccc2)sc2c1CCCCC2 yielded an inhibition [1] of 21.1%.
Molecule NC(=O)c1c(NC(=S)NC(=O)c2ccccc2Cl)sc2c1CCC2 has an inhibition [1] of 76.7%, an IC50 (Anoctamin-1 [2]) of 2.29 µM and an IC50 (Anoctamin-1 [3]) of 3.12 µM. The inhibition at 72 h, 100 µM [4] was < 50%, the inhibition at 100 µM (U-87 MG [9]) was < 50% and the inhibition at 100 µM (U138-MG [5]) was < 50%. It also gave a GI50 (U-251 [6]) of 94.6 µM.
In the case of NC(=O)c1c(NC(=S)NC(=O)c2ccco2)sc2c1CCCCC2, the inhibition [1] is reported as 21.8%.
With NC(=O)c1c(NC(=O)c2ccccc2)sc2c1CCC2 the inhibition [1] was < 10%.
CC(C)(C)C1CCc2c(sc(NC(=S)NC(=O)c3ccco3)c2C(N)=O)C1 (stereo unspecified) gave an inhibition [1] of 13.8%.
With NC(=O)c1c(NC(=S)NC(=O)c2ccco2)sc2c1CCC2 the inhibition [1] was < 10%.
With CC(C)(C)C1CCc2c(sc(NC(=O)c3ccco3)c2C(=O)O)C1 (stereo unspecified) the IC50 (Anoctamin-1 [3]) was 1.53 µM, the inhibition at 72 h, 100 µM [4] was < 50% and the inhibition at 100 µM (U-87 MG [9]) was < 50%. For the same molecule, the inhibition (U-251 [10]) was “inactive”, the inhibition at 100 µM (U-251 [11]) was 72.7% and the inhibition at 10 µM (U-251 [12]) was 34.8%. For the same molecule, the inhibition at 10 µM (U-251 [13]) was 28.3%, the GI50 (U-251 [6]) was 41.9 µM and the GI50 (U138-MG [14]) was 89.4 µM. The inhibition at 10 µM (U-251 [15]) was 72.7% and the inhibition (U-251 [16]) was “inactive”.
In the case of NC(=O)c1ccsc1NC(=O)c1ccccc1, the inhibition [1] is reported as < 10%.
With NC(=O)c1c(NC(=S)NC(=O)c2ccccc2)sc2c1CCC2 the inhibition [1] was 70.5%, the IC50 (Anoctamin-1 [2]) was 2.83 µM and the IC50 (Anoctamin-1 [3]) was 2.63 µM. It also gave a GI50 (U-251 [6]) of 24.4 µM, a GI50 (U-87 MG [7]) of 26 µM and a GI50 (U138-MG [14]) of 17.1 µM.
